Reference: ChEMBL document CHEMBL3739379, “Anti-Candida activity and cytotoxicity of a large library of new N-substituted-1,3-thiazolidin-4-one derivatives” (Eur J Med Chem, 2016)
≈ marks a conversion by molar mass, not a printed value.

What was measured:
Format in all cases: functional
[1] = system: Enterobacter sp.; experiment: Antibacterial activity against Enterobacter sp. after 18 to 22 hrs by broth microdilution method
Procedure, shortened: (§1)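 Broth microdilution per NCCLS in Mueller-Hinton II broth; isolates subcultured for purity. Compounds dissolved in DMSO, serial dilutions 256 to 0.5 µg/mL; inoculum 10^5/mL. Controls: organism without compound, medium only. Incubation 18 to 22 h at 35 °C. MIC is the lowest concentration giving complete growth inhibition, read by unaided eye.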

[2] = system: Staphylococcus aureus; experiment: Antibacterial activity against Staphylococcus aureus after 18 to 22 hrs by broth microdilution method; procedure, shortened: as §1
[3] = system: Pichia kudriavzevii; experiment: Antifungal activity against Candida krusei clinical isolate after 24 hrs by sabouraud dextrose broth based microdilution method
Procedure, shortened: (§2)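 Clinical isolates identified by conventional methods and subcultured for purity. Broth microdilution per NCCLS in Sabouraud dextrose broth; compounds dissolved in DMSO and serially diluted; inoculum 10^3/mL. Controls: fungi without compound, medium only. Incubated 24 h at 37 °C. MIC is the lowest concentration with complete growth inhibition by unaided eye. Values are geometric means over isolates per species.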

[4] = system: Candida tropicalis; experiment: Antifungal activity against Candida tropicalis clinical isolate after 24 hrs by sabouraud dextrose broth based microdilution method; procedure, shortened: as §2
[5] = system: Staphylococcus haemolyticus; experiment: Antibacterial activity against Staphylococcus haemolyticus after 18 to 22 hrs by broth microdilution method; procedure, shortened: as §1
[6] = system: Staphylococcus warneri; experiment: Antibacterial activity against Staphylococcus warneri after 18 to 22 hrs by broth microdilution method; procedure, shortened: as §1
[7] = system: Nakaseomyces glabratus; experiment: Antifungal activity against Candida glabrata clinical isolate after 24 hrs by sabouraud dextrose broth based microdilution method; procedure, shortened: as §2
[8] = system: Klebsiella oxytoca; experiment: Antibacterial activity against Klebsiella oxytoca after 18 to 22 hrs by broth microdilution method; procedure, shortened: as §1
[9] = system: Candida parapsilosis; experiment: Antifungal activity against Candida parapsilosis clinical isolate after 24 hrs by sabouraud dextrose broth based microdilution method; details: Lodderomyces parapsilosis; procedure, shortened: as §2
[10] = system: [Candida] sake; experiment: Antifungal activity against Candida sake clinical isolate after 24 hrs by sabouraud dextrose broth based microdilution method; details: Fermentozyma sake; procedure, shortened: as §2
[11] = system: Proteus mirabilis; experiment: Antibacterial activity against Proteus mirabilis after 18 to 22 hrs by broth microdilution method; procedure, shortened: as §1
[12] = system: Enterococcus faecalis; experiment: Antibacterial activity against […] faecalis after 18 to 22 hrs by broth microdilution method; procedure, shortened: as §1
[13] = system: Escherichia coli; experiment: Antibacterial activity against Escherichia coli at after 18 to 22 hrs by broth microdilution method; procedure, shortened: as §1
[14] = system: Candida albicans; experiment: Antifungal activity against Candida albicans clinical isolate after 24 hrs by sabouraud dextrose broth based microdilution method; procedure, shortened: as §2

| SMILES | MIC [1] | MIC [2] | MIC [3] | MIC [4] | MIC [6] | MIC [7] | MIC [8] | MIC [9] | MIC [10] | MIC [11] | MIC [12] | MIC [13] | MIC [14] | MIC [5] |
| --- | --- | --- | --- | --- | --- | --- | --- | --- | --- | --- | --- | --- | --- | --- |
| CCCC/C(CC)=N/N=C1\SCC(=O)N1CN1C(=O)c2ccccc2C1=O | > 256 µg/mL | > 256 µg/mL | 32 µg/mL (≈ 82.8 µM) | 2 µg/mL (≈ 5.17 µM) | > 256 µg/mL | 16 µg/mL (≈ 41.4 µM) | > 256 µg/mL | 8 µg/mL (≈ 20.7 µM) | 2 µg/mL (≈ 5.17 µM) | > 256 µg/mL | > 256 µg/mL | > 256 µg/mL | 4 µg/mL (≈ 10.3 µM) | > 256 µg/mL |
| CCC(CC)=N/N=C1\SCC(=O)N1Cc1ccc([N+](=O)[O-])cc1 | > 256 µg/mL | > 256 µg/mL | 32 µg/mL (≈ 95.7 µM) | 8 µg/mL (≈ 23.9 µM) | > 256 µg/mL | 8 µg/mL (≈ 23.9 µM) | > 256 µg/mL | 128 µg/mL (≈ 383 µM) | 2 µg/mL (≈ 5.98 µM) | > 256 µg/mL | > 256 µg/mL | > 256 µg/mL | 2 µg/mL (≈ 5.98 µM) | > 256 µg/mL |
| O=C1CS/C(=N\N=C2CCCC2)N1Cc1cccc2ccccc12 | > 256 µg/mL | > 256 µg/mL | 16 µg/mL (≈ 47.4 µM) | 8 µg/mL (≈ 23.7 µM) | > 256 µg/mL | 16 µg/mL (≈ 47.4 µM) | > 256 µg/mL | 128 µg/mL (≈ 379 µM) | 256 µg/mL (≈ 759 µM) | > 256 µg/mL | > 256 µg/mL | > 256 µg/mL | 2 µg/mL (≈ 5.93 µM) | > 256 µg/mL |
| CC1CC/C(=N\N=C2/SCC(=O)N2Cc2cccc3ccccc23)C1 (centres undefined) | > 256 µg/mL | > 256 µg/mL | 256 µg/mL (≈ 728 µM) | 128 µg/mL (≈ 364 µM) | > 256 µg/mL | 16 µg/mL (≈ 45.5 µM) | > 256 µg/mL | 64 µg/mL (≈ 182 µM) | 256 µg/mL (≈ 728 µM) | > 256 µg/mL | > 256 µg/mL | > 256 µg/mL | 2 µg/mL (≈ 5.69 µM) | > 256 µg/mL |
| CC/C(C)=N/N=C1\SCC(=O)N1Cc1cccc2ccccc12 | > 256 µg/mL | > 256 µg/mL | 2 µg/mL (≈ 6.15 µM) | 128 µg/mL (≈ 393 µM) | > 256 µg/mL | 2 µg/mL (≈ 6.15 µM) | > 256 µg/mL | 2 µg/mL (≈ 6.15 µM) | 2 µg/mL (≈ 6.15 µM) | > 256 µg/mL | > 256 µg/mL | > 256 µg/mL | 2 µg/mL (≈ 6.15 µM) | > 256 µg/mL |
| CC1CCC(=N/N=C2\SCC(=O)N2Cc2cccc3ccccc23)CC1 (centres undefined) | > 256 µg/mL | > 256 µg/mL | 8 µg/mL (≈ 21.9 µM) | 128 µg/mL (≈ 350 µM) | > 256 µg/mL | 16 µg/mL (≈ 43.8 µM) | > 256 µg/mL | 8 µg/mL (≈ 21.9 µM) | 4 µg/mL (≈ 10.9 µM) | > 256 µg/mL | > 256 µg/mL | > 256 µg/mL | 2 µg/mL (≈ 5.47 µM) | > 256 µg/mL |
| CC1CCCC/C1=N\N=C1/SCC(=O)N1Cc1cccc2ccccc12 (centres undefined) | > 256 µg/mL | > 256 µg/mL | 16 µg/mL (≈ 43.8 µM) | 4 µg/mL (≈ 10.9 µM) | > 256 µg/mL | 8 µg/mL (≈ 21.9 µM) | > 256 µg/mL | 16 µg/mL (≈ 43.8 µM) | 2 µg/mL (≈ 5.47 µM) | > 256 µg/mL | > 256 µg/mL | > 256 µg/mL | 4 µg/mL (≈ 10.9 µM) | > 256 µg/mL |

Continued, in another order:

| MIC [1] | MIC [2] | MIC [3] | MIC [4] | MIC [6] | MIC [7] | MIC [8] | MIC [9] | MIC [10] | MIC [11] | MIC [12] | MIC [13] | MIC [14] | SMILES | MIC [5] |
| --- | --- | --- | --- | --- | --- | --- | --- | --- | --- | --- | --- | --- | --- | --- |
| > 256 µg/mL | > 256 µg/mL | 4 µg/mL (≈ 10.9 µM) | 8 µg/mL (≈ 21.9 µM) | > 256 µg/mL | 16 µg/mL (≈ 43.8 µM) | > 256 µg/mL | 4 µg/mL (≈ 10.9 µM) | 4 µg/mL (≈ 10.9 µM) | > 256 µg/mL | > 256 µg/mL | > 256 µg/mL | 8 µg/mL (≈ 21.9 µM) | O=C1CS/C(=N\N=C2CCCCCC2)N1Cc1cccc2ccccc12 | > 256 µg/mL |
| > 256 µg/mL | > 256 µg/mL | 16 µg/mL (≈ 43.5 µM) | 2 µg/mL (≈ 5.44 µM) | > 256 µg/mL | 8 µg/mL (≈ 21.8 µM) | > 256 µg/mL | 16 µg/mL (≈ 43.5 µM) | 2 µg/mL (≈ 5.44 µM) | > 256 µg/mL | > 256 µg/mL | > 256 µg/mL | 2 µg/mL (≈ 5.44 µM) | CCCC/C(CC)=N/N=C1\SCC(=O)N1Cc1cccc2ccccc12 | > 256 µg/mL |
| > 256 µg/mL | > 256 µg/mL | 8 µg/mL (≈ 21 µM) | 8 µg/mL (≈ 21 µM) | > 256 µg/mL | 2 µg/mL (≈ 5.24 µM) | > 256 µg/mL | 16 µg/mL (≈ 41.9 µM) | 16 µg/mL (≈ 41.9 µM) | > 256 µg/mL | > 256 µg/mL | > 256 µg/mL | 2 µg/mL (≈ 5.24 µM) | CCCCCC/C(C)=N/N=C1\SCC(=O)N1Cc1cccc2ccccc12 | > 256 µg/mL |
| > 256 µg/mL | > 256 µg/mL | 8 µg/mL (≈ 20 µM) | 16 µg/mL (≈ 39.9 µM) | > 256 µg/mL | 16 µg/mL (≈ 39.9 µM) | > 256 µg/mL | 16 µg/mL (≈ 39.9 µM) | 16 µg/mL (≈ 39.9 µM) | > 256 µg/mL | > 256 µg/mL | > 256 µg/mL | 2 µg/mL (≈ 4.99 µM) | CCCCCC/C(C)=N/N=C1\SCC(=O)N1CN1C(=O)c2ccccc2C1=O | > 256 µg/mL |
